Converted amounts (≈) assume the structure as drawn. The source made the active and inactive calls. No cut-off for these calls is given here.
Assays:
C6 [1] = assay: Cytotoxicity against rat C6 cells at 5 ug/ml after 48 hrs by MTT assay; format: functional
Method in brief: (§1)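 MTT viability assay. C6 seeded at 1×10^3 cells/well in DMEM/5% FBS and U-138 MG in DMEM/15% FBS. Exposed to 0.1, 0.5, 1, 5, 10 μg/ml for 24, 48 or 72 h, or to AS605240 at 100 nM, 10 μM or 30 μM for 48 h. Vehicle 0.01% DMSO. Viability given as % of control, mean ± SEM of 3 experiments in triplicate. IC50 as geometric mean with 95% confidence limits.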

[2] = Cytotoxicity against human U138MG cells at 5 ug/ml after 48 hrs by MTT assay; format: functional, U138-MG; method in brief: as §1
C6 [3] = assay: Cytotoxicity against rat C6 cells after 48 hrs by MTT assay; format: functional, cell-based; conditions: C6, 48 h; method in brief: as §1
[4] = Antiproliferative activity against human U138MG cells at 5 ug/ml after 24 to 72 hrs by hemocytometric analysis; format: functional, U138-MG
Method in brief: (§2)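 Cell-count proliferation assay. U-138 MG seeded at 1×10^4 cells/well in DMEM/15% FBS and C6 at 5×10^3 cells/well in DMEM/5% FBS, grown 24 h. Medium changed, then chalcones (0.1–10 μg/ml) or AS605240 (100 nM, 10 μM, 30 μM) added. Cells washed in Ca/Mg-free PBS, trypsin/EDTA-detached and counted in a Neubauer chamber. Inhibition versus control, mean ± SEM of 3 experiments in triplicate.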

C6 [5] = assay: Antiproliferative activity against rat C6 cells at 5 ug/ml after 24 to 72 hrs by hemocytometric analysis; format: functional; method in brief: as §2
[6] = Antiproliferative activity against human U138MG cells after 24 to 72 hrs by hemocytometric analysis; format: functional, cell-based; conditions: U138-MG; method in brief: as §2
C6 [7] = assay: Antiproliferative activity against rat C6 cells after 24 to 72 hrs by hemocytometric analysis; format: functional, cell-based; method in brief: as §2
U138-MG [8] = assay: Cytotoxicity against human U138MG cells at 0.1 to 0.5 ug/ml after 48 to 72 hrs by MTT assay; format: functional, cell-based; method in brief: as §1
C6 [9] = assay: Cytotoxicity against rat C6 cells at 0.1 to 0.5 ug/ml after 48 to 72 hrs by MTT assay; format: functional, cell-based; method in brief: as §1
U138-MG [10] = assay: Cytotoxicity against human U138MG cells at 0.1 to 0.5 ug/ml after 24 hrs by MTT assay; format: functional, cell-based; method in brief: as §1
C6 [11] = assay: Cytotoxicity against rat C6 cells at 0.1 to 0.5 ug/ml after 24 hrs by MTT assay; format: functional, cell-based; method in brief: as §1
U138-MG [12] = assay: Cytotoxicity against human U138MG cells at 0.1 to 0.5 ug/ml by MTT assay; format: functional, cell-based; conditions: TDE = time-dependent effect; method in brief: as §1
C6 [13] = assay: Cytotoxicity against rat C6 cells at 0.1 to 0.5 ug/ml by MTT assay; format: functional, cell-based; conditions: TDE = time-dependent effect; method in brief: as §1
U138-MG [14] = assay: Antiproliferative activity against human U138MG cells at 0.1 to 0.5 ug/ml after 48 to 72 hrs by hemocytometric analysis; format: functional, cell-based; method in brief: as §2
C6 [15] = assay: Antiproliferative activity against rat C6 cells at 0.1 to 0.5 ug/ml after 48 to 72 hrs by hemocytometric analysis; format: functional, cell-based; method in brief: as §2
U138-MG [16] = assay: Antiproliferative activity against human U138MG cells at 0.1 to 0.5 ug/ml after 24 hrs by hemocytometric analysis; format: functional, cell-based; method in brief: as §2
C6 [17] = assay: Antiproliferative activity against rat C6 cells at 0.1 to 0.5 ug/ml after 24 hrs by hemocytometric analysis; format: functional, cell-based; method in brief: as §2
U138-MG [18] = assay: Antiproliferative activity against human U138MG cells at 0.1 to 0.5 ug/ml by hemocytometric analysis; format: functional, cell-based; conditions: TDE = time-dependent effect; method in brief: as §2
C6 [19] = assay: Antiproliferative activity against rat C6 cells at 0.1 to 0.5 ug/ml by hemocytometric analysis; format: functional, cell-based; conditions: TDE = time-dependent effect; method in brief: as §2
U138-MG [20] = assay: Cytotoxicity against human U138MG cells at 100 nM after 48 by MTT assay; format: functional, cell-based; method in brief: as §1
C6 [21] = assay: Cytotoxicity against rat C6 cells at 100 nM after 48 hrs by MTT assay; format: functional, cell-based; method in brief: as §1
U138-MG [22] = assay: Antiproliferative activity against human U138MG cells at 100 nM after 48 by hemocytometric analysis; format: functional, cell-based; method in brief: as §2
C6 [23] = assay: Antiproliferative activity against rat C6 cells at 100 nM after 48 hrs by hemocytometric analysis; format: functional, cell-based; method in brief: as §2
[24] = Growth inhibition of human U138MG cells at 30 uM after 48 by MTT assay; format: functional; conditions: U138-MG, read-out: GI; method in brief: as §1
C6 [25] = assay: Growth inhibition of rat C6 cells at 30 uM after 48 hrs by MTT assay; format: functional; conditions: C6, 48 h, read-out: GI; method in brief: as §1
[26] = Antiproliferative activity against human U138MG cells assessed as growth inhibition at 30 uM after 48 by hemocytometric analysis; format: functional; conditions: U138-MG, read-out: GI; method in brief: as §2
C6 [27] = assay: Antiproliferative activity against rat C6 cells assessed as growth inhibition at 30 uM after 48 hrs by hemocytometric analysis; format: functional; conditions: C6, 48 h, read-out: GI; method in brief: as §2
C6 [28] = assay: Inhibition of PI3Kgamma-mediated Akt activation in rat C6 cells at 30 uM after 15 mins by flow cytometric analysis; format: cell-based
Method in brief: (§3)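 C6 cells (2×10^5/well) grown 24 h in 5% FBS DMEM, then serum-starved 24 h in 0.5% FBS. Treated with 5 μg/ml test compound or 30 μM AS605240 plus 5% FBS stimulus, 15 or 30 min. Cells trypsinized, fixed, permeabilized, stained 30 min with AKT antibody and read by flow cytometry. Controls: unstimulated, and 5% FBS plus 0.01% DMSO.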

C6 [29] = assay: Inhibition of PI3Kgamma-mediated Akt activation in rat C6 cells at 30 uM after 30 mins by flow cytometric analysis; format: cell-based; method in brief: as §3
[30] = Antiproliferative activity against human U138MG cells at 2 ug/ml after 48 hrs by hemocytometric analysis; format: functional; conditions: U138-MG
Method in brief: (§4)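 Doxorubicin at 2 μg/mL for 48 h on C6 and U-138 MG cells. Proliferation measured as percentage inhibition.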

C6 [31] = assay: Antiproliferative activity against rat C6 cells at 2 ug/ml after 48 hrs by hemocytometric analysis; format: functional; conditions: C6, 48 h; method in brief: as §4
C6 [32] = assay: Cell cycle arrest in rat C6 cells assessed as accumulation at sub-G1/G0 phase after 6 hrs by flow cytometric analysis; format: functional, cell-based
Method in brief: (§5)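 C6 cells at 3×10^5 per well, in triplicate, given 0.1% DMSO vehicle or 2.5 μg/ml for 6, 12 or 24 h. Ethanol-fixed (70%), stained with propidium iodide/RNase/Triton, 10,000 cells acquired by flow cytometry. Results are relative cell numbers in sub-G1/G1, S and G2/M, from 6 independent experiments.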

C6 [33] = assay: Cell cycle arrest in rat C6 cells assessed as accumulation at sub-G1/G0 phase after 12 hrs by flow cytometric analysis; format: functional, cell-based; method in brief: as §5
C6 [34] = assay: Cell cycle arrest in rat C6 cells assessed as accumulation at sub-G1/G0 phase at 2.5 ug/ml after 24 hrs by flow cytometric analysis (reference value: 57.9%); format: functional; method in brief: as §5
C6 [35] = assay: Inhibition of PI3Kgamma-mediated Akt activation in rat C6 cells at 5 ug/ml after 15 mins by flow cytometric analysis; format: cell-based; method in brief: as §3
C6 [36] = assay: Inhibition of PI3Kgamma-mediated Akt activation in rat C6 cells at 5 ug/ml after 30 mins by flow cytometric analysis; format: cell-based; method in brief: as §3

COc1ccc(C(=O)/C=C/c2ccc3nccnc3c2)c(OC)c1
Imax (C6 [1]): 52% | Imax [2]: 42% | IC50 (C6 [3]): 4.6 µg/mL (≈ 14.4 µM) | Imax [4]: 86% | Imax (C6 [5]): 67% | IC50 [6]: 2.48 µg/mL (≈ 7.74 µM) | IC50 (C6 [7]): 1.53 µg/mL (≈ 4.78 µM) | Activity (U138-MG [8]): Active | Activity (C6 [9]): Active | Activity (U138-MG [10]): inactive | Activity (C6 [11]): inactive | Activity (U138-MG [12]): tde | Activity (C6 [13]): tde | Activity (U138-MG [14]): Active | Activity (C6 [15]): Active | Activity (U138-MG [16]): inactive | Activity (C6 [17]): inactive | Activity (U138-MG [18]): tde | Activity (C6 [19]): tde

COc1ccc(C(=O)/C=C/c2ccc3nccnc3c2)cc1
Imax (C6 [1]): 53% | Imax [2]: 34% | IC50 (C6 [3]): 4.42 µg/mL (≈ 15.2 µM) | Imax [4]: 84% | Imax (C6 [5]): 90% | IC50 [6]: 2.67 µg/mL (≈ 9.2 µM) | IC50 (C6 [7]): 2.19 µg/mL (≈ 7.54 µM) | Activity (U138-MG [8]): Active | Activity (C6 [9]): Active | Activity (U138-MG [10]): inactive | Activity (C6 [11]): inactive | Activity (U138-MG [12]): tde | Activity (C6 [13]): tde | Activity (U138-MG [14]): Active | Activity (C6 [15]): Active | Activity (U138-MG [16]): inactive | Activity (C6 [17]): inactive | Activity (U138-MG [18]): tde | Activity (C6 [19]): tde

O=C1NC(=O)/C(=C/c2ccc3nccnc3c2)S1
Activity (U138-MG [20]): inactive | Activity (C6 [21]): inactive | Activity (U138-MG [22]): inactive | Activity (C6 [23]): inactive | inhibition of growth at 30 µM [24]: 10% | inhibition of growth at 30 µM (C6 [25]): 35% | inhibition of growth at 30 µM [26]: 10% | inhibition of growth at 30 µM (C6 [27]): 73% | inhibition (C6 [28]): 31% | inhibition (C6 [29]): 41%

COc1cccc2c1C(=O)c1c(O)c3c(c(O)c1C2=O)C[C@@](O)(C(=O)CO)C[C@@H]3O[C@H]1C[C@H](N)[C@H](O)[C@H](C)O1 [DOXORUBICIN]
inhibition at 2 µg/mL [30]: 31% | inhibition at 2 µg/mL (C6 [31]): 27%

O=C(/C=C/c1ccc2nccnc2c1)c1ccc2c(c1)OCO2
Imax (C6 [1]): 55% | Imax [2]: 15% | IC50 (C6 [3]): 8.39 µg/mL (≈ 27.6 µM)

O=C(/C=C/c1ccc2nccnc2c1)c1ccc(Br)cc1
Imax (C6 [1]): 56% | Imax [2]: 16% | IC50 (C6 [3]): 9.19 µg/mL (≈ 27.1 µM)

COc1ccc(OC)c(C(=O)/C=C/c2ccc3nccnc3c2)c1
Imax (C6 [1]): 50% | Imax [2]: 36% | IC50 (C6 [3]): 2.66 µg/mL (≈ 8.3 µM) | Imax [4]: 87% | Imax (C6 [5]): 85% | IC50 [6]: 2.64 µg/mL (≈ 8.24 µM) | IC50 (C6 [7]): 1.35 µg/mL (≈ 4.21 µM) | Activity (U138-MG [8]): Active | Activity (C6 [9]): Active | Activity (U138-MG [10]): inactive | Activity (C6 [11]): inactive | Activity (U138-MG [12]): tde | Activity (C6 [13]): tde | Activity (U138-MG [14]): Active | Activity (C6 [15]): Active | Activity (U138-MG [16]): inactive | Activity (C6 [17]): inactive | Activity (U138-MG [18]): tde | Activity (C6 [19]): tde | Activity (C6 [32]): Active | Activity (C6 [33]): Active | Activity (C6 [34]): 66.4% | inhibition (C6 [35]): 60% | inhibition (C6 [36]): 46%

COc1ccc(C(=O)/C=C/c2ccc3nccnc3c2)cc1OC
Imax (C6 [1]): 51% | Imax [2]: 33% | IC50 (C6 [3]): 4.16 µg/mL (≈ 13 µM) | Imax [4]: 84% | Imax (C6 [5]): 82% | IC50 [6]: 2.29 µg/mL (≈ 7.15 µM) | IC50 (C6 [7]): 1 µg/mL (≈ 3.12 µM) | Activity (U138-MG [8]): Active | Activity (C6 [9]): Active | Activity (U138-MG [10]): inactive | Activity (C6 [11]): inactive | Activity (U138-MG [12]): tde | Activity (C6 [13]): tde | Activity (U138-MG [14]): Active | Activity (C6 [15]): Active | Activity (U138-MG [16]): inactive | Activity (C6 [17]): inactive | Activity (U138-MG [18]): tde | Activity (C6 [19]): tde

O=C(/C=C/c1ccc2nccnc2c1)c1ccccc1
Imax (C6 [1]): 60% | Imax [2]: 21% | IC50 (C6 [3]): 4.63 µg/mL (≈ 17.8 µM)

O=C(/C=C/c1ccc2nccnc2c1)c1ccc([N+](=O)[O-])cc1
Imax (C6 [1]): 26% | Imax [2]: 9%

From ChEMBL document CHEMBL1938291, “Activity of novel quinoxaline-derived chalcones on in vitro glioma cell proliferation” (Eur J Med Chem, 2012)
